Assay outcomes from PubChem.
Compounds with a hit are over-represented: about 4.6% of the library has one in this group of screens.
NLRP3 yeast inh: blocks the NALP3 inflammasome reconstituted in yeast; Yeast reconstituted NLRP3/ASC/caspase-1, beta-gal luminescence, 24 h; inhibition, % at 10 µM; hit rate 0.39% among 330,000; AID 2825;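 active = inhibition of 50% or more; inactive = inhibition below 50%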;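 note: plate controls were induced DMSO wells for no effect and uninduced yeast grown without galactose for full effect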
ALR H2O2 inh: blocks human ALR sulfhydryl oxidase activity | inhibition, % (test concentration not listed) | hit rate 3.8% among 290,000 | purified ALR, DTT oxidation, H2O2 HRP-luminol luminescence | P55789 | AID 485317;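 active = mean replicate inhibition above about 79%, with every replicate also reaching it, limit read from the data; inconclusive = only one of the two criteria met; inactive = mean below limit and not every replicate reaching it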
Arr AP2 block: human beta-arrestin and AP2 interaction inhibition; FITC-arrestin peptide / GST-AP2 beads, flow cytometry; AP2 beta2 appendage carries R879A mutation; inhibition, % at 10 µM; hit rate 0.31% among 340,000;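 active = inhibition above a set limit, near 3 SD of compounds lacking own fluorescence, cut at about 54% in these data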;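 note: plate controls were DMSO wells for no effect and 5 µM unlabelled arrestin peptide for full effect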
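System: GST-tagged AP2 beta2-adaptin appendage (R879A) on 4 µm glutathione beads / Reagent: FITC-arrestin peptide, 50 nM / Detection: HyperCyt-sampled flow cytometry, FL1 channel, ex 488/em 535 nm / Timing: 12 min plus 1 h, RT / Buffer or medium: PBS plus Tween 20 (0.05%) and BSA (0.1%)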
PolyA inh: blocks polyadenylation in yeast reporter cells. S. cerevisiae SKY197-pL101 polyadenylation reporter, beta-gal luminescence; efflux-impaired pdr1/pdr3 knockout yeast; score 100 = 6 SD above DMSO. activity score, % at 12 µM. hit rate 0.02% among 300,000. AID 1875;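 active = lowest replicate activity score at least 50, where 100 means six control SD above control mean; inconclusive = lowest score under 50 but half or more replicates reach 50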;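 note: yeast exposed to compound for 9 h at 30 °C; higher score means more reporter readthrough which indicates perturbed polyadenylation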
NALP1 yeast inh: NALP1 inhibition; S. cerevisiae NALP1/ASC/caspase-1 growth, X-gal OD620, 72 h; inhibition, % at 10 µM; hit rate 0.61% among 280,000; in the data active = inhibition mostly above about 24%, no sharp cut-off; inactive = mostly below about 32%
DSG3 Ab inh: human desmoglein-3 autoantibody binding inhibition; P32926; DSG3-coupled beads, scFv-anti-DSG3-GFP binding, flow cytometry; stronger effect = lower value; binding (percent of control), % at 10 µM; hit rate 0.48% among 310,000; AID 588358;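 active = binding more than 3 SD below its plate's average and above zero; inconclusive = below that plate limit but binding exactly zero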;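 note: hits lower antibody fragment binding to DSG3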
Target sequence (P32926 whole entry, looked up, the tested form may be a part): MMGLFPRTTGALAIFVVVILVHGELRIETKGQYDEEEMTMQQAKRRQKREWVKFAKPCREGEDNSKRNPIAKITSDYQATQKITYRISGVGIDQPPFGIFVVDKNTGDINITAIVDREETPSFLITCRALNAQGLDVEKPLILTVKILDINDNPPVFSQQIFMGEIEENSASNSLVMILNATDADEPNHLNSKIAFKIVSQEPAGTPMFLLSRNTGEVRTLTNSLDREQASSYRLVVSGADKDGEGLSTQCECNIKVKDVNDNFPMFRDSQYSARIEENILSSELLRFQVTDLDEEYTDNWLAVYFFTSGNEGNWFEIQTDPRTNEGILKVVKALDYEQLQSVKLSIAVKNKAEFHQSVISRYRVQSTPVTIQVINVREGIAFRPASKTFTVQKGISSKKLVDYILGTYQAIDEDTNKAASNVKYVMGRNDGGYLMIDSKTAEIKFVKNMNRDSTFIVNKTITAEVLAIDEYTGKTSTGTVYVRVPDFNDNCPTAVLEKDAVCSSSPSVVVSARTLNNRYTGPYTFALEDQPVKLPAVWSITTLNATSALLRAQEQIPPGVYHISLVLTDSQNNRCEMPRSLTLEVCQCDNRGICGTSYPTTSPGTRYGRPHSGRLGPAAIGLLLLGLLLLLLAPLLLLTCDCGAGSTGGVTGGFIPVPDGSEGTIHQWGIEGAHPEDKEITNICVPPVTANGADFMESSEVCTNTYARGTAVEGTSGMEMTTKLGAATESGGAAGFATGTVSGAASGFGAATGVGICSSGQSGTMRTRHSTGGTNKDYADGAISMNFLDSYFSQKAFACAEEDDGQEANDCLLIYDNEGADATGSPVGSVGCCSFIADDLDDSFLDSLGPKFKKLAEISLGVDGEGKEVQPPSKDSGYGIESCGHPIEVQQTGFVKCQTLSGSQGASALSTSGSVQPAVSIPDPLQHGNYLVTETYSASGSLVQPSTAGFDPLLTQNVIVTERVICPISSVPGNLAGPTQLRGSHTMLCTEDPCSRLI
* = called active by the depositor; ? = inconclusive; nt = not tested or not shown; ! = not active in a repeat.

SMILES	NLRP3 yeast inh	ALR H2O2 inh	Arr AP2 block	PolyA inh	NALP1 yeast inh	DSG3 Ab inh
CC(C)N(Cc1ccccc1)C(=O)CN1c2cccc3cccc(c23)S1(=O)=O	19.2	-14.1	5.2	nt	nt	96.4
N/C(=N\N=C/c1ccc(Br)cc1)N/N=C\c1ccc(Br)cc1	27.0	1.9	1.9	-4.8	3.3	114.9
CCCN1CCc2c(sc3nc(SCC)n(-c4ccccc4)c(=O)c23)C1	46.3	nt	7.5	9.3	8.4	102.0
CC1CCC(C(O)(C(=O)c2ccccc2)c2ccccc2)C(=O)C1 (configuration not stated)	nt	nt	nt	nt	nt	104.2
CCS(=O)(=O)N1CCN=C1SCc1cccnc1	14.6	98.5*	4.3	4.4	14.5	90.9
CN(C(=O)CSc1nc2scc(-c3ccccc3)c2c(=O)[nH]1)c1ccccc1	23.8	-0.4	16.0	nt	nt	101.9
C[C@H](C[C@H](O)[C@H]1OC1(C)C)C1=C2C[C@H](O)C3[C@@]4(C)CCC(=O)C(C)(C)C4CC[C@]3(C)[C@@]2(C)CC1 (some centres not stated)	17.2	-14.7	18.3	nt	nt	101.0
CC(=O)CC(=O)Nc1ccn(-c2ccccc2)n1	1.0	81.8*	29.3	-2.3	7.6	106.7
COc1ccc(/C=N/NC(=O)c2[nH]c3ccc(Cl)cc3c2-c2ccccc2)c(C(=O)O)c1OC	6.1	97.5*	-11.6	-6.8	-6.8	96.1
O=[N+]([O-])c1ccc(O)c(C=NNc2ccc(S(=O)(=O)O)cc2)c1	nt	nt	-4.2	nt	nt	90.6
COc1ccc(-c2nc(CS(=O)(=O)CC(=O)NCc3ccc(F)cc3)c(C)o2)cc1	2.8	-1.3	-8.7	4.3	19.7	98.6
NC(=O)CN1CCOCCOCCN(CC(N)=O)CCOCC1	-0.5	-2.9	-49.6	5.1	38.8*	99.1
CC(=O)Nc1cc(=O)c2cccnc2[nH]1	nt	nt	7.8	nt	nt	72.7*
Cc1ccc(C(=O)NNc2c3ccccc3nc3ccccc23)cc1	33.1	22.2	22.9	-4.9	10.5	97.8
CCN(CC(=O)NCc1cccs1)C(=O)c1ccc(NS(=O)(=O)c2ccc(F)cc2)cc1	17.5	1.1	-5.5	-10.6	nt	105.0
CC1CCCC(NC(=O)CN2C(=O)NC(C)(c3cc(F)ccc3F)C2=O)C1C (configuration not stated)	8.7	0.0	-3.0	nt	nt	100.2
c1ccc2c(N3CCCCC3)nnc(N3CCCCC3)c2c1	nt	nt	nt	nt	13.6	nt
COc1ccccc1CNC(=O)c1cccc(N(C)C)c1	17.4	42.4	-11.2	-17.3	12.8	112.8
CCCC(C)c1nnc(NC(=O)C2CCCO2)s1 (configuration not stated)	23.6	-6.6	-3.6	18.9	32.7*	104.5
O=C(NN=C1CCCC1)c1cc(-c2ccccc2)n[nH]1	11.2	96.8*	-0.3	-0.3	-2.2	nt
Cc1cc(-c2onc3ccc(Cl)cc23)ccc1O	7.1	45.7	-1.6	-18.1	18.8	120.4
C=CCN1C(=O)C(=O)N(CC(=O)NCC(=O)Nc2ccc(F)c(F)c2F)C1=O	-7.2	-5.4	14.7	nt	nt	109.0
O=C(CSc1ccc(-c2ccc3c(c2)OCO3)nn1)Nc1nccs1	-3.6	-10.4	-5.5	-1.1	-12.1	94.6*
O=C(Cn1cc2c(n1)CCCC2)NC1CCCCCC1	23.7	2.0	5.4	-23.7	34.1	107.9
O=C(CSCC(=O)Nc1nc(-c2ccc3c(c2)OCO3)cs1)Nc1nccs1	-5.1	99.0*	4.7	-18.0	-3.2	109.2
SMILES	NLRP3 yeast inh	ALR H2O2 inh	Arr AP2 block	PolyA inh	NALP1 yeast inh	DSG3 Ab inh
CCCc1cc(=O)oc2cc(OCC(=O)N3CCOCC3)c(Cl)cc12	-9.3	nt	11.0	-4.2	3.0	105.8
O=C(CSc1nc(Cc2ccccc2)nc2ccccc12)c1ccc2c(c1)OCCO2	19.4	99.0*	3.0	4.4	26.9	104.5
CC(OC(=O)CCNS(=O)(=O)c1ccc(Cl)cc1)C(=O)N(C)Cc1ccccc1 (configuration not stated)	nt	nt	nt	nt	nt	101.3
COCCCn1c(=O)/c(=C\c2cccc(OC)c2OC)s/c1=C(/C#N)C(=O)Nc1ccc(C(=O)O)cc1	-6.6	97.5*	7.8	7.3	nt	115.7
Cc1ccc2c(c1)S(=O)(=O)N(C)C(c1ccccc1)=C2	nt	nt	1.2	nt	nt	95.8
COc1ccc(NC2c3ncccc3C(=O)N2Cc2cccs2)cc1 (configuration not stated)	-2.0	95.6*	33.0	6.0	26.7	100.1
Cc1cccc(-n2nnc(C(=O)NCc3ccccc3Cl)c2N)c1	17.3	-14.4	-5.2	-11.4	27.4*	91.2
CCCCc1c(O)nc(SCC(=O)Nc2cccc3ccccc23)n(-c2ccccc2OC)c1=O	1.8	68.7	2.2	-4.7	7.4	103.5
O=C(CSc1ccccc1)Nc1ccc2c(c1)OCO2	34.4	nt	-6.2	-5.3	12.9	106.1
COc1ccc(N=C(N(C)C)P(=O)(N(C)C)N(C)C)cc1	-5.5	99.0*	3.8	10.7	18.1	86.6
Cc1ccc(OCc2cc(C(=O)N(C)Cc3cnc4ccccn34)no2)cc1C	16.6	0.3	1.5	-8.8	18.1	96.8
O=C1OCC(CO)(CO)N=C1NNc1cc(Cl)ccc1Cl	9.3	98.6*	16.1	-25.6	nt	103.2
Nc1ccc(Sc2cnn(-c3ccccc3)c(=O)c2Cl)cc1	30.6	91.8*	0.1	0.7	11.6	110.1
Cc1ccc(NC(=S)NNC(=O)Nc2ccccc2)cc1	23.7	96.8*	-5.7	0.9	4.2	101.0
COc1cc(C#CC#CCN2CCCCC2)ccc1O	19.3	99.2*	-3.9	6.0	35.5	85.1
CC(=O)Nc1cc2c3c(c1)CC(=O)N3CCC2	6.0	-11.0	32.5	19.0	7.8	102.6
COc1ccccc1-n1cnnc1SCc1csc(-c2ccccc2)n1	17.8	-12.7	-1.9	nt	-14.1	108.8
COc1ccc(C2C(C#N)=C(N)Oc3cc(N)ccc32)cc1 (configuration not stated)	10.5	95.3*	11.3	2.4	5.6	115.5
COC(c1ccccc1)c1nnc(CCC(=O)N(C)CCc2ccccc2)o1 (configuration not stated)	5.0	-5.0	-5.4	?	30.1*	101.5
O=C(NCCc1ccc([N+](=O)[O-])cc1)c1ccccc1	2.4	-8.5	-12.4	5.6	34.0*	102.0
CCc1oc2ccccc2c1C(=O)c1cc(Br)c(O)c(Br)c1	-20.5	97.6*	-13.3	-5.4	21.1	97.8
CCCCN1C(=O)/C(=C/C=C2\Oc3ccccc3N2CC)SC1=S	nt	nt	3.1	-9.8	8.7	191.5
O=C(Nc1cccc(F)c1)/C(=C/c1ccco1)NC(=O)c1ccco1	16.6	13.2	32.2	18.1	-4.4	111.3
O=C(CN1CCC2(CC1)OCCO2)c1ccc2cc[nH]c2c1	15.7	-24.9	28.8	17.7	31.7	95.0
O=C(c1ccc(OCCN2CCCCC2)cc1)c1c(-c2ccc(O)cc2)sc2cc(O)ccc12	7.8	90.9*	5.7	14.4	nt	112.5
